Screens: PubChem BioAssay, The Scripps Research Institute Molecular Screening Center
HTRA1 inhibitor: blocks human HTRA1 serine peptidase | Q92743 | recombinant HTRA1, FP-rhodamine activity-based probe, fluorescence polarization | inhibition, % at 5.96 µM | 340,000 tested, 0.5% active; in the data active = inhibition above about 36%;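 note: 0% = enzyme with DMSO and 100% = wells lacking enzyme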
SIAE primary: inhibitors of human sialic acid acetylesterase SIAE; Q9HAT2; SIAE FP-Rh probe binding, fluorescence polarization; inhibition, % at 9.66 µM; 370,000 tested, 0.69% active;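 active = inhibition above a cutoff: mean of compounds within the control limits plus 3 SD of those, cut at about 17% in these data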;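 note: 0% = plate median of compound wells and 100% = probe without SIAE protein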
ABHD4 inh: inhibits mouse alpha/beta hydrolase domain 4 | Q8VD66 | purified mABHD4, FP-Rh probe fluorescence polarization | inhibition, % at 8.92 µM | 370,000 tested, 0.54% active;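 active = inhibition exceeding the mean over every tested compound plus 3 SD, cut at about 30% in these data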;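 note: 0% = plate median of compound wells and 100% = S159A mutant with DMSO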
Target sequence (Q8VD66 whole entry, looked up, the tested form may be a part): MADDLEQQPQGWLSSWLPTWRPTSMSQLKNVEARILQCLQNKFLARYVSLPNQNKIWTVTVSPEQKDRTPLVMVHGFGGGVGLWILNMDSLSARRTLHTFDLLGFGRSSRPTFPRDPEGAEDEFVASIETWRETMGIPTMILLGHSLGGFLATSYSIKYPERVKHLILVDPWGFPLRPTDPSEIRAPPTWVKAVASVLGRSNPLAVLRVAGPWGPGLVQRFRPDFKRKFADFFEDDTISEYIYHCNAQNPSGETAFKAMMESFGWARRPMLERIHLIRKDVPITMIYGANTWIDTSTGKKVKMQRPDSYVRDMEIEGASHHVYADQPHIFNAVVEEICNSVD
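assay system = mABHD4 protein | compound dosing = single nominal dose of 8.92 µM, 0.89% DMSO final | read-out basis = percent inhibition of probe binding, normalized to plate controls | schedule = Enzyme–compound pre-incubation 45 min, then probe 60 min, both 25 °C | detection = fluorescence polarization, excitation 525 nm, emission 598 nm, BODIPY TMR filters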
PRMT1 FP inh: PRMT1 (human) inhibition, primary screen | Q99873 | recombinant PRMT1, activity-based probe fluorescence polarization | 370,000 tested, 1.3% active | inhibition, % at 2.79 µM;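 active = inhibition above about 21% made by adding two undisclosed values, limit read from the data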
Target sequence (Q99873 whole entry, looked up): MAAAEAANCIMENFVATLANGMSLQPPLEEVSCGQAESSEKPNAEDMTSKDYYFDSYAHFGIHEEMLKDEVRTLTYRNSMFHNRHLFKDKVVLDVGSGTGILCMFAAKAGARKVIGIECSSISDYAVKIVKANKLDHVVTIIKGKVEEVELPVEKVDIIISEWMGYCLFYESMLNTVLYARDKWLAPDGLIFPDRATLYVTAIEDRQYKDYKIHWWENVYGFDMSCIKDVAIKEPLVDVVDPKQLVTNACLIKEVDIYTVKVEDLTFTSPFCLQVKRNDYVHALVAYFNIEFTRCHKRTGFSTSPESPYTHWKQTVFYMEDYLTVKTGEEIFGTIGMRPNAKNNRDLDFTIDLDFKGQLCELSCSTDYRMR
TCR-CD3 inh: blocks the human TCR-CD3 interaction | TAMRA-labeled TCR probe fluorescence, biochemical | AID 651800 | 360,000 tested, 0.37% active | inhibition, % at 9.4 µM;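 note: recombinant mutant TCR 2C K166C tagged with TAMRA read by polarization; 0% = receptor in buffer alone and 100% = receptor with positive control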
BSA probe FL: counter-screen for TCR-CD3 interaction inhibitors: BSA probe; shares compounds with TCR-CD3 inh; TAMRA-labeled BSA probe fluorescence counterscreen; 1,200 tested, 10% active; inhibition, % at 9.4 µM; in the data active = inhibition above about 23%;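 note: 0% = buffer low control and 100% = reference high control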
TCR-CD3 inh conf: confirmation of human TCR-CD3 interaction inhibitors. shares compounds with TCR-CD3 inh. 1,200 tested, 48% active. TAMRA-labeled TCR probe fluorescence binding assay. AID 652036. inhibition, % at 9.4 µM
PRMT1 confirm: PRMT1 (human) inhibition, FP confirmation. inhibition, % at 2.79 µM. 3,300 tested, 42% active. shares compounds with PRMT1 FP inh. recombinant His-PRMT1, activity-based probe fluorescence polarization;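 active = mean inhibition across replicates above the hit cutoff derived for the earlier primary screen, cut at about 22% in these data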
Active calls of the source: *; / = not tested or not shown. Hits are enriched below; roughly 2.5% of the tested compounds scored in any of these assays. Cut-off read from the data, not from the text of the source, unless noted: active = inhibition above about 19%; inactive = the rest.

SMILES	HTRA1 inhibitor	SIAE primary	ABHD4 inh	PRMT1 FP inh	TCR-CD3 inh	BSA probe FL	TCR-CD3 inh conf	others
Cc1cccc(NC(=O)NN(C(=O)c2ccccc2Cl)C(C)(C)C)c1	/	0.1	-4.2	-0.8	/	/	/
CN(C)c1ccc(/C=C/CNC[C@H]2O[C@@H](n3ccc(N)nc3=O)[C@H](O)[C@@H]2O)cc1	-6.3	9.5	4.1	1.5	4.2	/	/
N#Cc1c(N(CCO)CCO)nc(N)c2c(N)nc3c(c12)CC(=O)N3CC1CCCO1 (stereo not given)	2.1	0.3	8.1	29.7*	24.6*	6.9	7.3	PRMT1 confirm=14.3
O=C(CCC(=O)Nc1ccccc1)NNC(=O)COc1ccccc1	2.0	-6.2	-2.8	4.1	2.3	/	/
O=C(N/N=C/C1CC=CCC1)c1ccc(Cl)cc1O (stereo not given)	25.2	2.7	12.9	1.1	20.4*	-9.0	11.8
COc1ccc(-n2c(SCC(=O)NNC(=S)Nc3ccccc3)nc3ccccc3c2=O)cc1	/	-7.0	-2.5	7.9	/	/	/
Cc1cc2cc(CNC(=O)c3cccc([N+](=O)[O-])c3)ccc2n1C	-0.2	5.0	27.5	6.8	26.4*	3.4	4.2
C[C@H](NC(=O)c1ccco1)C(=O)Nc1cc(S(=O)(=O)N2CCCC2)ccc1OCC(F)(F)F	0.3	-0.5	1.8	3.8	-4.6	/	/
O=C(O)c1cc(O)c2c(c1)[C@@H]([C@H]1c3cc(C(=O)O)cc(O)c3C(=O)c3c(O[C@@H]4O[C@H](CO)[C@@H](O)[C@H](O)[C@H]4O)cccc31)c1cccc(OC3O[C@H](CO)[C@@H](O)[C@H](O)[C@H]3O)c1C2=O (stereo not given in full)	26.3	67.6*	26.8	32.2*	153.1*	-13.1	108.7*	PRMT1 confirm=13.1
N#C/C(=C\c1ccc(O)c(O)c1)C(=O)c1ccc(O)c(O)c1	33.9	11.4	23.9	35.2*	22.9*	11.6	72.4*	PRMT1 confirm=18.7
CC(C)=CCc1c2c(c3occ(-c4ccc(O)cc4)c(=O)c3c1O)C=CC(C)(C)O2	-8.1	-11.8	-16.8	1.3	2.2	/	/
Cc1cc(C)n(Cc2ccc(C(=O)N/N=C/c3ccc(-c4ccc([N+](=O)[O-])cc4)o3)o2)n1	4.8	-1.1	2.3	-0.6	19.3*	-5.2	28.1*
O=C(Cc1cccnc1)N[C@@H]1CC[C@H](CCn2cc(Cc3ccccc3)nn2)O[C@@H]1CO	/	2.5	7.8	2.7	-7.5	/	/
CC(C)(C)c1cc(C(=O)N/N=C/c2ccc(F)cc2)n(-c2ccccc2)n1	-21.4	1.4	-5.0	1.9	-1.8	/	/
COC(=O)C1=C(C)N=c2s/c(=C/c3ccoc3)c(=O)n2C1c1ccccc1 (stereo not given)	-4.7	/	/	/	/	/	/
Cc1ccc(-c2ccc(/C=N/N3C(=O)C4C5C=CC(CC5)C4C3=O)o2)c([N+](=O)[O-])c1 (stereo not given)	-10.0	9.2	14.6	2.9	22.5*	2.9	1.3
COc1cccc(C2C(C(N)=O)=C(C)Nc3nc(CCCO)nn32)c1OC (stereo not given)	-0.4	-0.3	4.7	8.2	-6.6	/	/
Cc1ncc(CSc2nc3ccccc3[nH]2)c(N)n1	2.9	-1.9	1.9	1.4	-2.4	/	/
Cc1ccc(OCCNC(=O)[C@H]2O[C@@H](n3ccc(=O)[nH]c3=O)[C@H](O)[C@@H]2O)cc1C	/	-6.9	-0.2	-1.8	5.4	/	/
COc1ccccc1NC(=O)NNC(=O)c1cc2ccccc2cc1O	33.0	13.3	7.8	0.7	19.3*	-5.8	22.8*
O=C(CP(=O)(c1ccccc1)c1ccccc1)N/N=C/c1cc(Br)cc(Br)c1O	29.4	11.3	4.2	-2.3	50.2*	-8.7	51.2*
CC1=CN2C(=N)/C(=C/c3ccc([N+](=O)[O-])o3)C(=O)N=C2S1	18.7	5.9	13.7	20.8	72.0*	-15.6	2.3
COC(=O)[C@]12C[C@H](CC(=O)NCc3cccc(C(F)(F)F)c3)C(=O)N(CCC3=CCCCC3)C1=C[C@H](C1CCCC1)O[C@@H]2C	/	-4.0	0.1	5.4	/	/	/
CCCCC1CCC(C(=O)NCC(c2ccco2)N2CCOCC2)CC1 (stereo not given)	0.9	7.4	-4.8	1.1	0.0	/	/
Cc1cccc(C)c1NC(=O)COC(=O)c1c2c(nc3ccccc13)/C(=C\c1ccc3c(c1)OCO3)CCC2	-16.9	22.4*	25.6	145.3*	58.5*	49.3*	30.3*	PRMT1 confirm=5.2
SMILES	HTRA1 inhibitor	SIAE primary	ABHD4 inh	PRMT1 FP inh	TCR-CD3 inh	BSA probe FL	TCR-CD3 inh conf	others
CC1NC(=S)N(Cc2ccccc2)C1=O (stereo not given)	4.3	4.3	1.0	-0.7	22.4*	1.4	16.3
O=C(c1sccc1-c1ccccc1)N1CCN(S(=O)(=O)c2ccccc2F)CC1	-5.6	-8.8	1.5	-3.3	2.1	/	/
COc1cc(NC(=O)CCc2nnc3ccc(N4CCC5(CC4)OCCO5)nn23)cc(OC)c1	0.1	0.4	0.8	-6.1	10.0	/	/
COc1ccc(S(=O)(=O)NC(=O)C2(C)CCN2C(=O)C2(c3ccccc3)CCCC2)cc1 (stereo not given)	/	1.6	8.4	0.0	4.4	/	/
Cc1cc2cc(CNC(=O)c3ccc(Br)o3)ccc2n1C	-0.8	-2.8	-7.3	36.5*	22.5*	5.9	7.5	PRMT1 confirm=4.9
O=C(Cc1ccccc1)N/N=C/c1cc(Br)cc(Cl)c1O	18.2	13.5	5.0	0.3	29.7*	-13.8	17.6
Cc1cc2cc(CN(Cc3ccc4c(c3)OCO4)C(=O)c3ccco3)c(=O)[nH]c2cc1C	-19.5	/	/	/	/	/	/
Cc1cc2cc(CNC(=O)c3ccc(S(=O)(=O)N4CCOCC4)cc3)ccc2n1C	15.4	8.5	22.7	4.1	48.1*	2.1	4.7
CCc1ccccc1N(CC(=O)N1CCCCC1)S(=O)(=O)c1ccccc1	-9.6	6.6	-2.6	-0.1	4.5	/	/
CN(C)c1ccccc1-c1cc(NC=O)c2ncc(-c3cccc(C(F)(F)F)c3)n2c1	/	30.7*	73.2*	135.4*	37.4*	8.8	11.9	PRMT1 confirm=24.9*
Cn1nc(-c2ccc(OCC(N)=O)cc2)c2ccccc2c1=O	-0.6	0.0	2.5	0.7	-1.1	/	/
NC(=O)c1sc2nc(-c3ccco3)ccc2c1N	8.5	-0.1	24.6	50.8*	20.3*	-5.7	2.3	PRMT1 confirm=17.1
O=C(NNC(=O)C1CCN(S(=O)(=O)c2ccccc2C(F)(F)F)CC1)c1ccccc1O	10.7	9.4	5.9	-1.6	31.4*	-7.3	23.2*
Cc1cc(C)cc(N(CC(=O)Nc2ccc(-c3nc4ccc(C)cc4s3)cc2)S(C)(=O)=O)c1	-25.3	-4.5	-9.8	1.3	49.0*	18.8	32.4*
Cn1nnc(NC(=S)NC(=O)/C=C/c2ccco2)n1	14.0	-2.8	20.8	14.6	19.0*	-7.0	-1.1
CC1(C(=O)NCc2ccccc2Br)CCN1C(=O)Cc1ccc(-c2ccccc2)cc1 (stereo not given)	/	-3.0	-10.1	3.5	-0.1	/	/
O=C(CNC(=O)c1ccccc1Br)N/N=C\c1cc([N+](=O)[O-])cc(Br)c1O	10.9	-1.0	11.0	1.1	68.6*	-4.8	60.5*
